# From ChEMBL document CHEMBL1926614, “Substituted thiazoles V. synthesis and antitumor activity of novel thiazolo[2,3-b]quinazoline and pyrido[4,3-d]thiazolo[3,2-a]pyrimidine analogues” (2012)
# Calls of active or inactive are those of the source. The calls are words filed in the database; no cut-off is given here.
# What was measured:
# Type in all cases: functional
# [1] = test system: NCI-H226; experiment: Growth inhibition of human NCI-H226 cells at 10 uM after 48 hrs by coulter counting
# Method in brief: (§1)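 Single-dose primary screen across the full NCI 60-cell-line panel. Stocks were made in DMSO and diluted in PBS to a final DMSO below 1%. Cultures at 6 × 10⁴ cells/ml were run in duplicate wells alongside PBS/DMSO vehicle controls at 37 °C in humidified 5% CO₂. Data were expressed as percent growth of treated cells.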
# [2] = test system: A498; experiment: Growth inhibition of human A498 cells at 10 uM after 48 hrs by coulter counting; method in brief: as §1
# [3] = Cytotoxicity against human prostate cancer cells after 48 hrs by coulter counting; details: Cancer cell lines
# Method in brief: (§2)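 NCI 60-cell-line panel covering nine tumour subpanels, tested over a 5-log dose range. Compounds were dissolved in DMSO and diluted in phosphate-buffered saline to a final DMSO below 1%. Wells held 6 × 10⁴ cells/ml and were run in duplicate. Controls contained PBS and DMSO at matching dilutions. Incubation was at 37 °C in humidified 5% CO₂. GI₅₀, TGI and LC₅₀ were reported.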
# [4] = Cytotoxicity against human ovarian cancer cells after 48 hrs by coulter counting; details: Cancer cell lines; method in brief: as §2
# [5] = test system: UACC-62; experiment: Growth inhibition of human UACC62 cells at 10 uM after 48 hrs by coulter counting
# Method in brief: (§3)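 Single-dose screen in the NCI 60 human tumor cell line panel (nine subpanels). Compounds dissolved in DMSO and diluted in phosphate buffered saline, keeping final DMSO below 1%. Added in duplicate wells to cells at 6 × 10⁴ cells/ml. Controls held PBS and DMSO at matching dilutions. Incubated at 37 °C, humidified, 5% CO₂. Reported as percent growth of treated cells.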
# [6] = test system: SNB-19; experiment: Growth inhibition of human SNB19 cells at 10 uM after 48 hrs by coulter counting; details: SNB-19, 48 h, read-out: GI; method in brief: as §1
# [7] = test system: EKVX; experiment: Growth inhibition of human EKVX cells at 10 uM after 48 hrs by coulter counting; method in brief: as §1
# [8] = test system: ACHN; experiment: Growth inhibition of human ACHN cells at 10 uM after 48 hrs by coulter counting; method in brief: as §1
# [9] = Growth inhibition of human NCI-322M cells at 10 uM after 48 hrs by coulter counting; details: read-out: GI; method in brief: as §1
# [10] = test system: HOP-62; experiment: Growth inhibition of human HOP62 cells at 10 uM after 48 hrs by coulter counting; method in brief: as §1
# [11] = Cytotoxicity against human colon cancer cells after 48 hrs by coulter counting; details: Cancer cell lines; method in brief: as §2
# [12] = test system: NSCLC; experiment: Cytotoxicity against human NSCLC cells after 48 hrs by coulter counting; method in brief: as §2
# [13] = test system: SF-539; experiment: Growth inhibition of human SF539 cells at 10 uM after 48 hrs by coulter counting; details: SF-539, 48 h, read-out: GI; method in brief: as §1
# [14] = test system: HT-29; experiment: Growth inhibition of human HT-29 cells at 10 uM after 48 hrs by coulter counting; method in brief: as §1
# [15] = test system: MCF7; experiment: Growth inhibition of human MCF7 cells at 10 uM after 48 hrs by coulter counting; details: MCF7, 48 h, read-out: GI; method in brief: as §1
# [16] = test system: SF-268; experiment: Growth inhibition of human SF268 cells at 10 uM after 48 hrs by coulter counting; details: SF-268, 48 h, read-out: GI; method in brief: as §1
# [17] = test system: NCI/ADR-RES; experiment: Growth inhibition of human NCI/ADR-RES cells at 10 uM after 48 hrs by coulter counting; details: read-out: GI; method in brief: as §1
# [18] = test system: NCI-H460; experiment: Growth inhibition of human NCI-H460 cells at 10 uM after 48 hrs by coulter counting; method in brief: as §1
# [19] = test system: SK-MEL-2; experiment: Growth inhibition of human SK-MEL-2 cells at 10 uM after 48 hrs by coulter counting; method in brief: as §1
# [20] = test system: CCRF-CEM; experiment: Growth inhibition of human CCRF-CEM cells at 10 uM after 48 hrs by coulter counting; details: read-out: GI; method in brief: as §1
# [21] = test system: M14; experiment: Growth inhibition of human M14 cells at 10 uM after 48 hrs by coulter counting; method in brief: as §1
# [22] = Cytotoxicity against human breast cancer cells after 48 hrs by coulter counting; details: Cancer cell lines; method in brief: as §2
# [23] = Cytotoxicity against human leukemia cells after 48 hrs by coulter counting; details: Leukemia cell; method in brief: as §2
# [24] = test system: K562; experiment: Growth inhibition of human K562 cells at 10 uM after 48 hrs by coulter counting; method in brief: as §1
# [25] = test system: T47D; experiment: Growth inhibition of human T47D cells at 10 uM after 48 hrs by coulter counting; details: read-out: GI; method in brief: as §3
# [26] = test system: UO-31; experiment: Growth inhibition of human UO31 cells at 10 uM after 48 hrs by coulter counting; method in brief: as §3
# [27] = test system: OVCAR-4; experiment: Growth inhibition of human OVCAR4 cells at 10 uM after 48 hrs by coulter counting; details: OVCAR-4, 48 h, read-out: GI; method in brief: as §1
# [28] = Cytotoxicity against human renal cancer cells after 48 hrs by coulter counting; details: Cancer cell lines; method in brief: as §2
# [29] = test system: SK-MEL-5; experiment: Growth inhibition of human SK-MEL-5 cells at 10 uM after 48 hrs by coulter counting; method in brief: as §1
# [30] = test system: NCI-H23; experiment: Growth inhibition of human NCI-H23 cells at 10 uM after 48 hrs by coulter counting; method in brief: as §1
# [31] = test system: SNB-75; experiment: Growth inhibition of human SNB75 cells at 10 uM after 48 hrs by coulter counting; details: SNB-75, 48 h, read-out: GI; method in brief: as §1
# [32] = test system: U-251; experiment: Growth inhibition of human U251 cells at 10 uM after 48 hrs by coulter counting; method in brief: as §3
# [33] = test system: DU-145; experiment: Growth inhibition of human DU145 cells at 10 uM after 48 hrs by coulter counting; method in brief: as §1
# [34] = test system: IGROV-1; experiment: Growth inhibition of human IGROV1 cells at 10 uM after 48 hrs by coulter counting; method in brief: as §1
# [35] = test system: SR; experiment: Growth inhibition of human SR cells at 10 uM after 48 hrs by coulter counting; method in brief: as §3
# [36] = test system: NCI-H522; experiment: Growth inhibition of human NCI-H522 cells at 10 uM after 48 hrs by coulter counting; method in brief: as §1
# [37] = test system: HL-60(TB); experiment: Growth inhibition of human HL-60(TB) cells at 10 uM after 48 hrs by coulter counting
# Method in brief: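 Test compound was dissolved in DMSO and diluted in phosphate-buffered saline to a final DMSO level below 1%. Dilutions were plated in duplicate with cell culture at 6 × 10⁴ cells/ml. Vehicle controls held PBS and DMSO at matching dilutions. Incubation was at 37 °C, humidified, under 5% CO₂. Data were reported as percent growth of treated cells.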
# [38] = test system: SK-MEL-28; experiment: Growth inhibition of human SK-MEL-28 cells at 10 uM after 48 hrs by coulter counting; details: SK-MEL-28, 48 h, read-out: GI; method in brief: as §1
# [39] = test system: UACC-257; experiment: Growth inhibition of human UACC257 cells at 10 uM after 48 hrs by coulter counting; method in brief: as §3
# [40] = test system: MOLT-4; experiment: Growth inhibition of human MOLT4 cells at 10 uM after 48 hrs by coulter counting; method in brief: as §1
# [41] = test system: MDA-MB-435; experiment: Growth inhibition of human MDA-MB-435 cells at 10 uM after 48 hrs by coulter counting; method in brief: as §1
# [42] = test system: LOX IMVI; experiment: Growth inhibition of human LOXIMVI cells at 10 uM after 48 hrs by coulter counting; method in brief: as §1
# [43] = test system: BT-549; experiment: Growth inhibition of human BT549 cells at 10 uM after 48 hrs by coulter counting; method in brief: as §1
# [44] = test system: KM12; experiment: Growth inhibition of human KM12 cells at 10 uM after 48 hrs by coulter counting; method in brief: as §1
# [45] = test system: CAKI-1; experiment: Growth inhibition of human Caki1 cells at 10 uM after 48 hrs by coulter counting; method in brief: as §1
# [46] = test system: HCC 2998; experiment: Growth inhibition of human HCC2998 cells at 10 uM after 48 hrs by coulter counting; method in brief: as §1
# [47] = test system: HCT-116; experiment: Growth inhibition of human HCT116 cells at 10 uM after 48 hrs by coulter counting; method in brief: as §1
# [48] = Cytotoxicity against human CNS cancer cells after 48 hrs by coulter counting; details: Cancer cell lines; method in brief: as §2
# [49] = test system: A549; experiment: Growth inhibition of human A549 cells at 10 uM after 48 hrs by coulter counting; method in brief: as §1
# [50] = test system: RPMI-8226; experiment: Growth inhibition of human RPMI8226 cells at 10 uM after 48 hrs by coulter counting; method in brief: as §1
# [51] = test system: SF-295; experiment: Growth inhibition of human SF295 cells at 10 uM after 48 hrs by coulter counting; method in brief: as §1
# [52] = read-out: LC50 (the source's name)
structure (smiles),measurement,setting,value
COc1cc(/C=C2\CCCC3=C2N=C2SC=CN2C3c2cc(OC)c(OC)c(OC)c2)cc(OC)c1OC (stereo not given),growth inhibition (GI),[1],Active
same,growth inhibition (GI),[2],Active
same,GI50,[3],2 µM
same,LC50 (concentration killing 50% of cells),[3],> 100 µM
same,TGI,[3],> 100 µM
same,GI50,[4],1.9 µM
same,TGI,[4],> 100 µM
same,CC50,[4]; [52],> 100 µM
same,growth inhibition (GI),[5],Active
same,inhibition of growth at 10 µM,[6],79%
same,growth inhibition (GI),[7],Active
same,growth inhibition (GI),[8],Active
same,inhibition of growth at 10 µM,[9],99.5%
same,growth inhibition (GI),[10],Active
same,GI50,[11],1.6 µM
same,GI50,[12],2.3 µM
same,TGI,[12],> 100 µM
same,CC50,[12]; [52],> 100 µM
same,inhibition of growth at 10 µM,[13],91.3%
same,growth inhibition (GI),[14],Active
same,inhibition of growth at 10 µM,[15],76%
same,inhibition of growth at 10 µM,[16],95%
same,inhibition of growth at 10 µM,[17],90.5%
same,growth inhibition (GI),[18],Active
same,growth inhibition (GI),[19],Active
same,inhibition of growth at 10 µM,[20],94.1%
same,growth inhibition (GI),[21],Active
same,GI50,[22],2.2 µM
same,TGI,[22],> 100 µM
same,CC50,[22]; [52],> 100 µM
same,GI50,[23],2 µM
same,TGI,[23],> 100 µM
same,CC50,[23]; [52],> 100 µM
same,growth inhibition (GI),[24],Active
same,inhibition of growth at 10 µM,[25],69%
same,growth inhibition (GI),[26],Active
same,inhibition of growth at 10 µM,[27],79.5%
same,GI50,[28],1.8 µM
same,LC50 (concentration giving 50% net cell kill),[28],> 100 µM
same,TGI,[28],> 100 µM
same,growth inhibition (GI),[29],Active
same,growth inhibition (GI),[30],Active
same,inhibition of growth at 10 µM,[31],65%
same,growth inhibition (GI),[32],Active
same,growth inhibition (GI),[33],Active
same,growth inhibition (GI),[34],Active
same,growth inhibition (GI),[35],Active
same,growth inhibition (GI),[36],Active
same,growth inhibition (GI),[37],Active
same,inhibition of growth at 10 µM,[38],89.7%
same,growth inhibition (GI),[39],Active
same,growth inhibition (GI),[40],Active
same,growth inhibition (GI),[41],Active
same,growth inhibition (GI),[42],Active
same,growth inhibition (GI),[43],Active
same,growth inhibition (GI),[44],Active
same,growth inhibition (GI),[45],Active
same,growth inhibition (GI),[46],Active
same,growth inhibition (GI),[47],Active
same,GI50,[48],47.8 µM
same,LC50,[48],> 100 µM
same,TGI,[48],> 100 µM
same,growth inhibition (GI),[49],Active
same,growth inhibition (GI),[50],Active
same,growth inhibition (GI),[51],Active
